Rows were chosen to be rich in hits. Some 4.5% of all compounds tested hit in one or more screens of this group.
NS3 helicase inh: inhibitors of Hepatitis C virus NS3 helicase | NS3 helicase DNA unwinding, Cy5 molecular beacon fluorescence | inhibition, % at 10.9 µM | 290,000 tested, 0.56% active;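 active means inhibition above the mean of all tested compounds plus 3 SD, set per campaign, cut at about 35% in these data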
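assay system = NS3 helicase fragment of HCV | buffer or medium = MOPS pH 6.5, MgCl2, DTT, Tween20, BSA | timing = 60 min unwinding reaction at 25 °C after ATP addition | signal = Cy5 beacon fluorescence read at start and 1 h | read-out basis = % inhibition of unwinding | control set = low DMSO, high thioflavine S at 110 µM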
M18AAP inhibitor: PfM18AAP enzyme inhibition; 290,000 tested, 1.2% active; AID 1822; inhibition, % at 7.35 µM; recombinant PfM18AAP, H-Glu-NHMec fluorogenic cleavage;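 active means inhibition above the campaign mean inhibition over all tested compounds plus 3 SD, cut at about 28% in these data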
CHOP inhibitor: blocks CHOP induction under ER stress; CHO-K1 CHOP-promoter luciferase, tunicamycin-induced, 15-18 h; inhibition, % at 10 µM; 220,000 tested, 3.8% active;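 active means compounds that reduced the stress-induced luciferase reporter signal by more than about 70% of percent inhibition, limit read from the data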
p97 inhibitor: inhibitors of human p97 ATPase; P55072; 220,000 tested, 0.42% active; inhibition, % at 8 µM; recombinant p97 ATPase, Kinase-Glo ATP luminescence, 3 h; in the data active means inhibition above about 15%
Target sequence (P55072 whole entry, looked up): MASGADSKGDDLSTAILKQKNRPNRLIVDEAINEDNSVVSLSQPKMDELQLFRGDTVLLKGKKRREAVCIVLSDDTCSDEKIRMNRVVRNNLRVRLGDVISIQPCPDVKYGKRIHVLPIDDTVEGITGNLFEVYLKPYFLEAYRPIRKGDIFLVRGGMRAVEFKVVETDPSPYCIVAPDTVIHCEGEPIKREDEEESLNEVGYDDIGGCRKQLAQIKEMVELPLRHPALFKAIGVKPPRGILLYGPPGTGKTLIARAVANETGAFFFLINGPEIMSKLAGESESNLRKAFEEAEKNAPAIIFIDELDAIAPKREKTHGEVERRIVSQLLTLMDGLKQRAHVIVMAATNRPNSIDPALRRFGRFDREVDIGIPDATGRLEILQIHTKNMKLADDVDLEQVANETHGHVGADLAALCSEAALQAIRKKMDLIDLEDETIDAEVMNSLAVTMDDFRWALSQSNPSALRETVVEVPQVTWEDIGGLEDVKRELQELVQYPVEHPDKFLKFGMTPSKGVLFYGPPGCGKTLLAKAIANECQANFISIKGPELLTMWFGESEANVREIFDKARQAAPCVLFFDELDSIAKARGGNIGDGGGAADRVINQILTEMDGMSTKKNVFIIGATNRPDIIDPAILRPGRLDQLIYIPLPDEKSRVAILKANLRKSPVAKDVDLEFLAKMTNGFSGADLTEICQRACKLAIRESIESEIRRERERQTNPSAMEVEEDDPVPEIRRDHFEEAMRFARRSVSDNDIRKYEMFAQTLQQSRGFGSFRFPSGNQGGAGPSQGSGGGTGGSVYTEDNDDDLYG
UPR CHOP act: activators of apoptotic arm of unfolded protein response (CHOP); CHO-CHOP luciferase reporter, UPR activation, luminescence; percent of tunicamycin response over DMSO baseline; activation, % at 10 µM; 330,000 tested, 0.34% active;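 active means at 10 µM dose, activation of 40% or more, normalized to positive control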
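System: CHO-CHOP luciferase reporter cell line | Buffer or medium: F12 medium containing 10% fetal bovine serum | Doses: One dose, 10 µM in 0.5% DMSO | Times: 6 h compound exposure at 37 °C after overnight seeding | Signal: Luciferase luminescence | Read-out: % activation vs tunicamycin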
UPR XBP1 act: adaptive UPR (XBP1) activation. CHO-XBP1 luciferase reporter, IRE1-XBP1 UPR activation, luminescence; percent of tunicamycin response, DMSO as zero. AID 463104. 330,000 tested, 0.33% active. activation, % at 20 µM;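 active means versus positive control, 20 µM dose yields 30% or more activation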
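Material: IRE1-XBP1 luciferase reporter CHO line / Quantity: one thousand reporter cells per well / Buffer or medium: F12 with 10% serum / Compound: 20 µM single concentration, DMSO 1% / Times: 6 h treatment, 37 °C / Detection: Steady-Glo luciferase glow luminescence, 10 min after reagent addition / Benchmarks: tunicamycin high, DMSO low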
Each line names hits and unclear results; the compound was inactive in the other large screens.

CSc1ccccc1NC(=O)CN1CCN(Cc2ccccc2)CC1	none
CCOC(=O)c1cc2c(ccn2C)n1CC(=O)N1CCC(Cc2ccccc2)CC1	CHOP inhibitor 71
CC(C)CNC(=O)CSc1nnc(-c2ccccn2)n1Cc1ccccc1	CHOP inhibitor 71.3
Cc1cc(=O)oc2cc(NC(=O)C3COc4ccccc4O3)ccc12 (stereo unspecified)	CHOP inhibitor 89
Clc1ccc(-c2nnc(-c3ccccc3)o2)c(Cl)c1	none
CCOC(=O)c1cc2c(ccn2C)n1CC(=O)N1CCCC(C)C1 (stereo unspecified)	none
Cc1c(CCCN)c2ccccc2n1Cc1ccccc1	none
Cc1cc(-c2csc(NCc3ccccc3)n2)c(C)n1C	none (no result: UPR CHOP act, UPR XBP1 act)
Cc1cc(C(=O)COC(=O)c2ccccc2Br)c(C)n1CC1CCCO1 (stereo unspecified)	CHOP inhibitor 77
N#CCC(=O)N/N=C/c1cccc(Oc2ccccc2)c1	M18AAP inhibitor 30
NC(=S)n1[nH]c(-c2ccc([N+](=O)[O-])cc2)c(N=Nc2ccccc2[N+](=O)[O-])c1=O	CHOP inhibitor 85.1 (no result: UPR CHOP act, UPR XBP1 act)
S=c1[nH]nc(-c2ccncc2)n1/N=C/c1cccc(Cl)c1	none
O=[N+]([O-])c1ccc(SCc2ccco2)cc1N1CCOCC1	none
Cc1nn(-c2ccc(C(=O)Nc3nnc(C4CC4)s3)cc2)c(C)c1Cl	CHOP inhibitor 72.9
CCn1c2c(c(=N)c3c1CCC3)CCC2	none
Oc1c(C(c2ccco2)N2CCN(C(c3ccccc3)c3ccccc3)CC2)sc2ncnn12 (stereo unspecified)	CHOP inhibitor 95
Cc1cc(C)c2c(CC(=O)Nc3nccs3)coc2c1	CHOP inhibitor 82
CC(C)Cc1cc(C(=O)Nc2cccnc2)no1	none
c1ccc(-c2nnc3sc(CN4CCC5(CC4)OCCO5)cn23)cc1	CHOP inhibitor 77
O=C(/C(N=Nc1cccc([N+](=O)[O-])c1)=C(/O)c1ccc(Br)cc1)C(F)(F)F	CHOP inhibitor 70.1
COc1cc(NC(=O)N2CCNC2=O)cc(C(=O)Nc2cccc(C(F)(F)F)c2)c1	CHOP inhibitor 74 (no result: NS3 helicase inh, M18AAP inhibitor, p97 inhibitor)
O=C(N/N=C1\CC(c2ccccc2)Oc2ccccc21)c1ccc(O)cc1 (stereo unspecified)	none (no result: CHOP inhibitor, p97 inhibitor)
COC(=O)Cc1ccc(NC(=O)c2ccc(C(C)(C)C)cc2)cc1	CHOP inhibitor 72
COC(=O)Nc1ccc(S(=O)(=O)Nc2ccc(O)cc2)cc1	CHOP inhibitor 77.6
CC1(C)CC(=O)N(c2ccc(C#N)cc2)C(=O)C1	none (no result: CHOP inhibitor, p97 inhibitor)
Cc1ccc(-c2nnn(CC(=O)N(c3cccc(O)c3)C(C(=O)NC(C)(C)C)c3cccs3)n2)o1 (stereo unspecified)	none
COc1cccc(/C=C2\SC(=S)N(CCCC(=O)N3CCCC3)C2=O)c1	none (no result: CHOP inhibitor, p97 inhibitor)
CCc1ccc(CN(C)CC(=O)Nc2ccc3c(c2)CCC3)cc1	CHOP inhibitor 92
Cc1ccc(CSc2nc3c(c(=O)[nH]c(=O)n3C)n2CCC(C)C)cc1	CHOP inhibitor 106
O=S1(=O)N=C(Nc2ccc(N3CCOCC3)cc2)c2ccccc21	none
O=C(N/N=C/c1c[nH]c2ccccc12)c1ccc2c(c1)OCCO2	none
CCCCn1c(SCc2ccc(Cl)cc2)nc2c1c(=O)[nH]c(=O)n2C	CHOP inhibitor 82
OC(COc1cccc2ccccc12)CN1CCN(c2cccc(Cl)c2)CC1 (stereo unspecified)	CHOP inhibitor 71
O=S(=O)(c1cc(Cl)ccc1Br)N1CCCCC1	none
Cc1ccc(CNC(=O)CCCc2cn(C)c3ccccc23)cc1	none (no result: CHOP inhibitor, p97 inhibitor)
Cc1ccc(-n2cc(C(=O)c3cc(Cl)ccc3O)cc(C#N)c2=O)cc1	none
COc1ccc(N(CC(=O)Nc2ccccc2C(F)(F)F)C2=NC3CS(=O)(=O)CC3S2)cc1 (stereo unspecified)	none (no result: CHOP inhibitor, p97 inhibitor)
Cc1c(C(=O)Nc2nnc(SCc3ccccc3Cl)s2)cccc1[N+](=O)[O-]	CHOP inhibitor 78.3
C=CCn1cnc2scc(-c3ccc(C)cc3)c2c1=O	CHOP inhibitor 75.2
NC(=S)N1OC[C@@H]2COc3ccc4ccccc4c3[C@@H]21	CHOP inhibitor 77
